Source: PubChem BioAssay
Only some compounds are listed: those with a hit (about 1.5% of all), similar ones and a draw of the others.
CCR6 antagonist – CCR6 (human) receptor antagonism; P51684; CHO-K1 CCR6 PathHunter beta-arrestin, luminescence, CCL20-stimulated; inhibition, % at 20 µM; hit rate 0.49% among 340,000;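 active means compounds whose inhibition of the agonist-driven luminescence signal at 20 µM reaches about 50%, limit read from the data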;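 further: cells stimulated with CCL20 at 14 nM final; plate controls were DMSO with CCL20 for no effect and DMSO without agonist for full effect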
CXCR6 inh – CXCR6 (human) receptor inhibition | CHO-K1 PathHunter CXCR6 beta-arrestin, luminescence | inhibition, % at 20 µM | hit rate 0.36% among 360,000; in the data active means inhibition above about 34%, passing the limit was not always enough;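 further: antagonist mode with CXCL16 agonist at 10 nM final; 0% = 10 nM CXCL16 with DMSO and 100% = unstimulated wells without agonist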
Target sequence (O00574 whole entry, looked up): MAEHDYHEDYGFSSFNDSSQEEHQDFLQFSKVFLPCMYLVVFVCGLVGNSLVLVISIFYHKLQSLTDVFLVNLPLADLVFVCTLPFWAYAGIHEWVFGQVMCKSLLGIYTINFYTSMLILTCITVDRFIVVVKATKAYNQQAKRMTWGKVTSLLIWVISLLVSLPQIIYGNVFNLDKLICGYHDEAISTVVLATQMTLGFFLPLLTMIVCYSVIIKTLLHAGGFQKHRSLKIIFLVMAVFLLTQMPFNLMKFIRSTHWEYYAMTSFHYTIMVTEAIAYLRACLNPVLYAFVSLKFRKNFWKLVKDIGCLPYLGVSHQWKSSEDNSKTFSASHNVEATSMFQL
EBI2 block – antagonists of human EBI2 receptor | P32249 | EBI2 beta-arrestin recruitment, luminescence, 7a,25-OHC stimulated | inhibition, % at 5 µM | hit rate 0.81% among 360,000 | AID 651636; in the data active means inhibition above about 38%;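 further: enzyme fragment complementation signal reports receptor beta-arrestin coupling in cells; 0% = agonist plus DMSO wells and 100% = wells without agonist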
APJ antag – antagonists of human APJ apelin receptor | CHO-K1 APJ beta-arrestin complementation, luminescence | inhibition, % at 20 µM | hit rate 0.32% among 330,000 | AID 2521;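 active means inhibition above about 40% at 20 µM, limit read from the data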;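 further: cells challenged with 10 nM apelin-13 agonist together with compound; plate controls were apelin-13 plus DMSO wells for no effect and DMSO wells lacking apelin-13 for full effect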
APJ agonist – APJ receptor agonism. CHO-K1 APJ PathHunter beta-arrestin, luminescence; 0% DMSO wells, 100% apelin. hit rate 0.11% among 330,000. activation, % at 20 µM. P35414;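 active means activation more than six SD over the plate average, tested at 20 µM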;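 further: 0% = DMSO alone and 100% = apelin-13 at 10 nM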
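Assay system: CHO-K1 cells stably expressing ProLink-tagged human APJ and arrestin–beta-gal acceptor. Compound dosing: 20 µM single point, 1% DMSO. Times: 16-18 h seeding, 90 min dark compound exposure, 60 min detection. Detection: beta-gal luminescence. Evaluation: APJ–arrestin association signal. Controls: negative DMSO alone, positive Apelin-13 at 10 nM.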
EBI2 conf – EBI2 (human) antagonism, single concentration confirmation | shares compounds with EBI2 block | EBI2 beta-arrestin luminescence, 7a,25-OHC antagonism | inhibition, % at 5 µM | hit rate 29% among 2,400 | AID 651997;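 active means inhibition of at least 50%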
EBI2 agonist – activates EBI2, counter-screen for EBI2 antagonists | shares compounds with EBI2 block | EBI2-expressing cells, agonist mode, luminescence, 60 min; 0% vehicle, 100% 7α,25-dihydroxycholesterol control | activation, % at 5 µM | 2,400 tested, under 10 active;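 active means activation of at least 50%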
bGal counter – counter-screen for EBI2 antagonists: E. coli beta-galactosidase inhibition | shares compounds with EBI2 block | purified beta-galactosidase, luminescent Galacton Star, 15 min | inhibition, % at 5 µM | hit rate 1% among 2,400 | AID 652176;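 active means replicate-average signal at least 3 plate SD below neutral wells, shown as high inhibition, flagging enzyme-inhibiting false positives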;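 further: 0% = DMSO wells with enzyme and 100% = wells lacking enzyme; higher means stronger loss of beta-gal luminescence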
* marks the source's active call; other numbers are inactive results; / = not tested or not shown.

SMILES	CCR6 antagonist	CXCR6 inh	EBI2 block	APJ antag	APJ agonist	EBI2 conf	EBI2 agonist	bGal counter
COc1ccc(C(=O)NCc2cnn(C)c2C)cc1OC1CCN(C(C)C)CC1	16	1	-8	7	-2	/	/	/
CC(C)(C)c1ccc(/C=C/C(=O)N2CCN(c3ncccn3)CC2)cc1	-22	2	65*	-2	-3	61*	-1	-18
Cc1cccc(N2CCN(C(=O)c3ccc4c(c3)CCN4S(C)(=O)=O)CC2)c1C	2	0	6	-8	-3	/	/	/
CC1(Oc2cccc(C#N)c2)CCN(Cc2csc3ccccc23)C1 (stereo unspecified)	/	-11	9	/	/	/	/	/
Nn1c(COc2ccccc2F)nnc1SCC(=O)NC1CC1	-5	-3	-7	13	13	/	/	/
CCCc1c(C(=O)N/N=C/c2c[nH]c3ccccc23)nnn1-c1nonc1N	/	-5	43*	/	/	36	0	-18
O=C(C(=O)N1CCN(C(=O)c2ccco2)CC1)c1cc2ccccc2o1	/	/	-8	/	/	/	/	/
COc1cc(OC)cc(C(=O)N2CCC(C(=O)c3ccc(F)cc3)CC2)c1	-5	-1	6	11	-3	/	/	/
CC(=O)c1ccc(OCCCC(=O)N2CCN(S(=O)(=O)c3cccs3)CC2)cc1	5	-4	49*	-2	7	48	-1	-14
CC1CC(C)CN(S(=O)(=O)c2ccc(NC(=S)NC(=O)c3ccccc3)cc2)C1 (stereo unspecified)	35	23	47*	-7	-4	21	1	5
CN(C)S(=O)(=O)c1cccc(C(=O)Nc2ccc3c(c2)CCC3)c1	-2	0	6	17	0	/	/	/
Oc1ccc(C[C@H]2CNC(=S)N2CC2CCCN2C[C@H](Cc2ccc(O)cc2)N2C[C@H](Cc3ccccc3)N(CCc3ccccc3)C2=S)cc1 (stereo partly specified)	11	6	42*	/	/	17	0	8
CCN1CCN(C(=O)c2cc(=O)c3cc(C)ccc3o2)CC1	-4	0	67*	22	-3	42	0	9
CN(C)c1cc(Nc2ccc(O)cc2)c([N+](=O)[O-])c2nonc12	26	16	-2	-11	-1	/	/	/
Cc1ccc(C(=O)NCCOc2ccc(Cl)cc2)cc1	5	2	51*	5	-5	22	-1	-8
CCOC(=O)c1ccc(S(=O)(=O)N2CCN(C(=O)c3cc4ccccc4o3)CC2)cc1	14	-2	91*	7	2	59*	0	2
COc1ccc(NC(=S)Nc2cc(C(F)(F)F)ccc2F)cc1	17	0	43*	5	-2	8	0	-11
O=C(Nc1nnc([C@H]2C[C@H](O)[C@@H](CO)O2)s1)Nc1ccc(F)cc1F	/	4	-25	/	/	/	/	/
COc1cc(-c2nc(-c3ccccc3)c(-c3cccs3)[nH]2)cc(OC)c1OC	7	18	45*	2	-3	16	2	4
Cc1ccc(C(=O)CC(=O)c2ccccc2C)c(O)c1	29	20	-9	6	-3	/	/	/
C/C(=N\NC(=O)c1nnn(-c2nonc2N)c1CSc1ccc(Cl)cc1)c1ccco1	18	3	-8	-8	-2	/	/	/
Clc1ccc(Cl)c(-c2nn3c(COc4ccccc4)nnc3s2)c1	-4	4	53*	37	-6	25	1	10
O=C(C[C@H]1C/C=C\CC[C@@H](Cc2ccc(F)cc2)C(=O)OC[C@H]2CCCN2C1=O)N[C@@H](CO)Cc1ccccc1	19	6	8	-7	2	/	/	/
CSc1nc(N)c(C(=O)Nc2ccc([N+](=O)[O-])cc2)s1	3	0	3	15	-4	/	/	/
CCC(=O)Nc1c(C#N)c2nc3ccccc3nc2n1C1CCCCC1	10	2	2	10	-4	/	/	/
SMILES	CCR6 antagonist	CXCR6 inh	EBI2 block	APJ antag	APJ agonist	EBI2 conf	EBI2 agonist	bGal counter
COC(=O)c1cc(=O)n(-c2ccccc2)c(=Nc2ccccc2)s1	25	6	2	5	1	/	/	/
COc1ccc(CNS(=O)(=O)c2csc(C(N)=O)c2)cc1OC	0	-3	-10	-2	8	/	/	/
O=C(CN1CCN(S(=O)(=O)c2ccc(Br)cc2)CC1)N/N=C/c1ccco1	17	7	22	-2	0	/	/	/
CN(C)S(=O)(=O)c1ccc(NC(=O)CSc2nnc(-c3ccco3)n2N)cc1	-8	4	-5	-3	-4	/	/	/
CN(Cc1nc2ccccc2c(=O)[nH]1)C(=O)c1cc(-c2ccc(Br)cc2)nc2ccccc12	-14	2	26	/	/	/	/	/
COc1cc(F)ccc1-c1cc(C(=O)NCc2cc(C(F)(F)F)cc(C(F)(F)F)c2)[nH]n1	/	-1	22	/	/	/	/	/
CCN(CC)S(=O)(=O)c1cccc(-c2nnc(SCCOc3ccccc3C)o2)c1	18	0	50*	12	-7	35	0	-1
O=C(c1cc2cc(Cl)ccc2o1)N1CCCCCC1	9	0	47*	9	1	20	1	12
Cn1cc(C(C[N+](=O)[O-])c2ccccc2)c2ccccc21 (stereo unspecified)	18	-1	2	-5	-1	/	/	/
CC(C)C[C@H]1CNC(=S)N1CC1CCCN1C[C@H](CC(C)C)N1C[C@H](Cc2ccc(O)cc2)N(CC2CCCCC2)C1=S (stereo partly specified)	9	8	31	/	/	/	/	/
COc1ccc(-n2c(Cc3cccn3C)nnc2SCC(=O)Nc2ccccc2C)cc1	16	10	55*	12	-3	23	-1	-6
CCc1ccc(OCC(=O)NNC(=O)CSc2ncnc3sc(C)c(C)c23)cc1	2	-2	70*	9	-2	35	2	3
CCc1nnc(NC(=O)C(CC)CC)s1	9	-12	12	-11	-1	/	/	/
COc1cc2nc(SCc3ccc(Cl)cc3Cl)n(Cc3cccs3)c(=N)c2cc1OC	4	-5	43*	7	-3	30	1	1
O=c1[nH]c(NNC(=S)NC2CCCCC2)nc2c1C1(CCCC1)Cc1ccccc1-2	1	-6	9	-17	-7	/	/	/
O=C(/C=C/c1cccc(F)c1)c1ccc(N2CCOCC2)cc1	27	10	58*	0	-5	38	0	3
